Active and inactive are the calls of the source. The rule behind the calls is not given here.

Data set [1] concerns the target T1, Aldo-keto reductase family 1 member B1 (Homo sapiens, UniProt P15121). The data set can be described thus: Inhibition of human recombinant aldose reductase expressed in Escherichia coli at 1 uM using DL-glyceraldehyde as substrate in presence of NADPH measured up to 7 days at 37 degC by spectrophotometric analysis. The gist of the method: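 Inhibitor (1 μM, in DMSO) pre-incubated at 37 °C for 1, 3, 5 and 7 days before testing. Recombinant human AKR1B1 from E. coli then assayed by NADPH oxidation at 340 nm with 1.0 mM DL-glyceraldehyde and 150 μM NADPH in HEPES pH 7.5 buffer. Means ± SEM, n = 3.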

Data set [2] deals with Mus musculus. The data set can be described thus: In vivo inhibition of aldose reductase in transgenic PAR37 mouse expressing human aldose reductase assessed as reduction in vacuolization at 35 mg/kg, po for 16 days by hematoxylin/eosin staining. In kind it is functional, organism-based. The gist of the method:
(§1)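 PAR37 human AR transgenic mice and nontransgenic littermates, roughly equal by sex. Nursing mothers given 35 mg kg−1 in drinking water (DMSO vehicle) from pups' birth, or from 3 days before birth in one group. Sorbinil 80 mg kg−1 served as ARI control. Lenses taken at P16 and H&E-stained; vacuolated cross-sectional area measured on sections.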

The test system of data set [3] is Mus musculus. Briefly: In vivo inhibition of aldose reductase in wild type mouse assessed as reduction in vacuolization at 35 mg/kg, po administered 3 days prior to birth followed by compound treatment till day 16 by hematoxylin/eosin staining. It is filed as functional, organism-based. The gist of the method: as §1
Data set [4] relates to Mus musculus. Briefly: In vivo inhibition of aldose reductase in transgenic PAR37 mouse expressing human aldose reductase assessed as vacuolization at 35 mg/kg, po administered 3 days prior to birth followed by compound treatment till day 16 by hematoxylin/eosin staining (reference value: 18%). In kind it is functional. Further details: scale not given: the % may be the effect or the level left. A digest of the protocol: as §1

Data set [5] has as its target T1, Aldo-keto reductase family 1 member B1. Briefly: Inhibition of aldose reductase in human FHL124 cells assessed as reduction in high glucose-induced elevation of sorbitol accumulation at 5 uM after 24 hrs by colorimetric assay. In kind it is cell-based. A digest of the protocol: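 FHL 124 cells (10^5 per 60 mm dish) treated with emodin (5 μM) plus low (5 mM) or high (30 mM) glucose for 24 h. Cells washed twice in cold PBS, lysed and deproteinized. Sorbitol measured in neutralized samples by colorimetric kit at 560 nm.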

For data set [6] the target is unchanged. Briefly: Inhibition of human recombinant aldose reductase expressed in Escherichia coli using DL-glyceraldehyde as substrate in presence of NADPH by spectrophotometric analysis.
The test system of data set [7] is Mus musculus. Briefly: In vivo inhibition of aldose reductase in wild type mouse assessed as reduction in vacuolization at 35 mg/kg, po for 16 days by hematoxylin/eosin staining. It is filed as functional, organism-based. A digest of the protocol: as §1
Data set [8] is described as follows: Cytotoxicity against human FHL124 cells assessed as reduction in cell viability at 10 uM after 24 hrs by MTT assay. In kind it is toxicity, cell-based. As to conditions: fhl124, 24 h. A digest of the protocol: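 FHL 124 human lens epithelial cells grown in low-glucose (1 g L−1) DMEM with 4 mM L-glutamine and 5% FBS at 37 °C, 5% CO2. Seeded at 10^4 cells, treated with emodin for 24 h, then given MTT for 4 h. Viability read as absorbance at 570 nm.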
Background: Tetrazolium dyes change colour on reduction, which living cells bring about.

Data set [9] deals with Mus musculus. Briefly: In vivo inhibition of aldose reductase in transgenic PAR37 mouse expressing human aldose reductase assessed as vacuolization at 35 mg/kg, po for 16 days by hematoxylin/eosin staining (reference value: 18%). It is filed as functional. Further details: scale not given: the % may be the effect or the level left. A digest of the protocol:
as §1

Data set [10] addresses T1, Aldo-keto reductase family 1 member B1. Briefly: Uncompetitive inhibition of human recombinant aldose reductase expressed in Escherichia coli using DL-glyceraldehyde as substrate by double reciprocal plot analysis.
For data set [11], the system named is Mus musculus. Briefly: In vivo inhibition of aldose reductase in transgenic PAR37 mouse expressing human aldose reductase assessed as reduction in vacuolization at 80 mg/kg, po for 16 days by hematoxylin/eosin staining. It is filed as functional, organism-based. A digest of the protocol:
(§2)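 Drug dissolved in DMSO was given in the drinking water of nursing mothers from the pups' birthdate, dosed at 80 mg kg−1 to the mother; vehicle group received DMSO. Pups were PAR37 human AR transgenic mice or nontransgenic littermates, balanced by gender, n = 3. Lenses were taken at P16 and sectioned with H&E staining, and vacuolated cross-sectional area was measured as percent of lens.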

Data set [12] relates to Mus musculus. Briefly: In vivo inhibition of aldose reductase in wild type mouse assessed as reduction in vacuolization at 80 mg/kg, po for 16 days by hematoxylin/eosin staining. It is filed as functional, organism-based. A digest of the protocol: as §2
Data set [13] relates to Mus musculus. Briefly: In vivo inhibition of aldose reductase in transgenic PAR37 mouse expressing human aldose reductase assessed as vacuolization at 80 mg/kg, po for 16 days by hematoxylin/eosin staining (reference value: 18%). Further details: scale not given: the % may be the effect or the level left. In kind it is functional. A digest of the protocol:
as §2

For orientation: IC50 means the point on the concentration scale where inhibition reaches its midpoint. What is called Ki is the equilibrium dissociation constant of an inhibitor or competing ligand from its target. On to `Cc1cc(O)c2c(c1)C(=O)c1cc(O)cc(O)c1C2=O` [EMODIN], for which the inhibition result in data set [1], in data set [2], in data set [3], in data set [5] and in [7] was “Active” in each case. Also, the Activity in data set [4] is recorded as 2%; in data set [8], “Toxic”; in data set [9], 6.3%. Also, in data set [6], the half-maximal inhibitory concentration (IC50) came out at 2690 nM. The Ki in data set [10] came out at 2110 nM.
`O=C1NC(=O)[C@@]2(CCOc3ccc(F)cc32)N1` [SORBINIL]: the inhibition entry in data set [11] and in data set [12] was “Active” in each case. Moreover, the Activity in [13] is given as 3.8%.

For the origin of these results see ChEMBL document CHEMBL3853287, “Characterization of Emodin as a Therapeutic Agent for Diabetic Cataract” (J Nat Prod, 2016).
